Reference: ChEMBL document CHEMBL3856258, “Phosphonate-based irreversible inhibitors of human γ-glutamyl transpeptidase (GGT). GGsTop is a non-toxic and highly selective inhibitor with critical electrostatic interaction with an active-site residue Lys562 for enhanced inhibitory activity” (Bioorg Med Chem, 2016)

How the values were obtained:
[1] = Cytotoxicity against CHL cells assessed as chromatid gap at 825 ug/ml after 24 hrs by Giemsa-staining-based microscopic analysis; assay type: toxicity, cell-based, Cricetulus griseus; conditions: chinese hamster
[2] = Cytotoxicity against CHL cells assessed as structural aberrations at 1650 ug/ml preincubated for 6 hrs followed by 18 hrs incubation in fresh medium in absence of S9 fraction by Giemsa-staining-based microscopic analysis; assay type: toxicity, cell-based, Cricetulus griseus; conditions: chinese hamster
[3] = Hydrolytic stability of compound in D2O at pH >8.5 by 31P NMR spectroscopy; assay type: physicochemical
[4] = Cytotoxicity against CHL cells assessed as growth rate at 33.8 ug/ml after 24 hrs in absence of S9 fraction by MTT assay relative to control; assay type: toxicity, cell-based, Cricetulus griseus; conditions: chinese hamster, read-out: Activity
[5] = Cytotoxicity against CHL cells assessed as growth rate at 211 ug/ml preincubated for 6 hrs followed by 18 hrs incubation in fresh medium in absence of S9 fraction by MTT assay relative to control; assay type: toxicity, cell-based, Cricetulus griseus; conditions: chinese hamster, read-out: Activity
[6] = Cytotoxicity against CHL cells assessed as number of cells with numerical aberrations at 3300 ug/ml preincubated for 6 hrs followed by 18 hrs incubation in fresh medium in presence of S9 fraction by Giemsa staining-based microscopic analysis relative to control; assay type: toxicity, cell-based, Cricetulus griseus; conditions: chinese hamster
[7] = test system: Salmonella typhimurium; experiment: Genotoxicity in Salmonella typhimurium TA1537 assessed as number of revertant colonies per plate at 185 ug/plate after 20 mins in presence of S9 fraction by Ames test (reference value: 15); assay type: toxicity, organism-based; conditions: salmonella enterica subsp. enterica serovar typhimurium
[8] = species on record: Rattus norvegicus; experiment: Cytotoxicity against Wistar rat BSC assessed as reduction in cell viability up to 1 mM after 24 hrs by neutral red method; assay type: toxicity
[9] = test system: Escherichia coli K-12; experiment: Irreversible inhibition of Escherichia coli K-12 SH642 GGT using gamma-Glu-AMC as substrate assessed as association rate constant by […] analysis
Summary of the method: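 GGT was purified from the periplasmic fraction of recombinant E. coli K-12 SH642. Hydrolytic activity was followed with γ-Glu-AMC as substrate. Irreversible inactivation was expressed as kon, the second-order rate constant for the inhibitor–enzyme reaction.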

[10] = test system: Salmonella typhimurium; experiment: Genotoxicity in Salmonella typhimurium TA98 assessed as number of revertant colonies per plate at 185 ug/plate after 20 mins in presence of S9 fraction by Ames test (reference value: 26); assay type: toxicity, organism-based; conditions: salmonella enterica subsp. enterica serovar typhimurium
[11] = test system: Escherichia coli; experiment: Genotoxicity in Escherichia coli WP2uvrA assessed as number of revertant colonies per plate at 61.7 ug/plate after 20 mins in absence of S9 fraction by Ames test (reference value: 24); assay type: toxicity; conditions: s9, 20 min
[12] = Cytotoxicity against CHL cells assessed as structural aberrations at 3300 ug/ml preincubated for 6 hrs followed by 18 hrs incubation in fresh medium in presence of S9 fraction by Giemsa-staining-based microscopic analysis; assay type: toxicity, cell-based, Cricetulus griseus; conditions: chinese hamster
[13] = test system: Salmonella typhimurium; experiment: Genotoxicity in Salmonella typhimurium TA1537 assessed as number of revertant colonies per plate at 1667 ug/plate after 20 mins in presence of S9 fraction by Ames test (reference value: 15); assay type: toxicity, organism-based; conditions: salmonella enterica subsp. enterica serovar typhimurium
[14] = Cytotoxicity against CHL cells assessed as growth rate at 5.41 ug/ml preincubated for 6 hrs followed by 18 hrs incubation in fresh medium in absence of S9 fraction by MTT assay relative to control; assay type: toxicity, cell-based, Cricetulus griseus; conditions: chinese hamster, read-out: Activity
[15] = Cytotoxicity against CHL cells assessed as growth rate at 5.41 ug/ml after 24 hrs in absence of S9 fraction by MTT assay relative to control; assay type: toxicity, cell-based, Cricetulus griseus; conditions: chinese hamster, read-out: Activity
[16] = Cytotoxicity against CHL cells assessed as structural aberrations at 825 ug/ml after 24 hrs by Giemsa-staining-based microscopic analysis; assay type: toxicity, cell-based, Cricetulus griseus; conditions: chinese hamster
[17] = Cytotoxicity against CHL cells assessed as growth rate at 2.16 ug/ml after 24 hrs in absence of S9 fraction by MTT assay relative to control; assay type: toxicity, cell-based, Cricetulus griseus; conditions: chinese hamster, read-out: Activity
[18] = test system: Salmonella typhimurium; experiment: Genotoxicity in Salmonella typhimurium TA98 assessed as number of revertant colonies per plate at 1667 ug/plate after 20 mins in presence of S9 fraction by Ames test (reference value: 26); assay type: toxicity, organism-based; conditions: salmonella enterica subsp. enterica serovar typhimurium
[19] = Cytotoxicity against CHL cells assessed as structural aberrations at 3300 ug/ml preincubated for 6 hrs followed by 18 hrs incubation in fresh medium in absence of S9 fraction by Giemsa-staining-based microscopic analysis; assay type: toxicity, cell-based, Cricetulus griseus; conditions: chinese hamster
[20] = Cytotoxicity against CHL cells assessed as chromatid gap at 825 ug/ml preincubated for 6 hrs followed by 18 hrs incubation in fresh medium in presence of S9 fraction by Giemsa-staining-based microscopic analysis; assay type: toxicity, cell-based, Cricetulus griseus; conditions: chinese hamster
[21] = Cytotoxicity against CHL cells assessed as growth rate at 1320 ug/ml preincubated for 6 hrs followed by 18 hrs incubation in fresh medium in presence of S9 fraction by MTT assay relative to control; assay type: toxicity, cell-based, Cricetulus griseus; conditions: chinese hamster, read-out: Activity
[22] = Cytotoxicity against CHL cells assessed as chromatid gap at 3300 ug/ml preincubated for 6 hrs followed by 18 hrs incubation in fresh medium in presence of S9 fraction by Giemsa-staining-based microscopic analysis; assay type: toxicity, cell-based, Cricetulus griseus; conditions: chinese hamster
[23] = test system: Salmonella typhimurium; experiment: Genotoxicity in Salmonella typhimurium TA1535 assessed as number of revertant colonies per plate at 185 ug/plate after 20 mins in presence of S9 fraction by Ames test (reference value: 13); assay type: toxicity, organism-based; conditions: salmonella enterica subsp. enterica serovar typhimurium
[24] = Cytotoxicity against CHL cells assessed as number of cells with numerical aberrations at 825 ug/ml preincubated for 6 hrs followed by 18 hrs incubation in fresh medium in absence of S9 fraction by Giemsa-staining-based microscopic analysis relative to control; assay type: toxicity, cell-based, Cricetulus griseus; conditions: chinese hamster
[25] = test system: Salmonella typhimurium; experiment: Genotoxicity in Salmonella typhimurium TA1535 assessed as number of revertant colonies per plate at 5000 ug/plate after 20 mins in presence of S9 fraction by Ames test (reference value: 13); assay type: toxicity, organism-based; conditions: salmonella enterica subsp. enterica serovar typhimurium
[26] = test system: Salmonella typhimurium; experiment: Genotoxicity in Salmonella typhimurium TA1537 assessed as number of revertant colonies per plate at 1667 ug/plate after 20 mins in absence of S9 fraction by Ames test (reference value: 9); assay type: toxicity, organism-based; conditions: salmonella enterica subsp. enterica serovar typhimurium
[27] = test system: Salmonella typhimurium; experiment: Genotoxicity in Salmonella typhimurium TA1537 assessed as number of revertant colonies per plate at 5000 ug/plate after 20 mins in presence of S9 fraction by Ames test (reference value: 15); assay type: toxicity, organism-based; conditions: salmonella enterica subsp. enterica serovar typhimurium
[28] = Cytotoxicity against CHL cells assessed as growth rate at 211 ug/ml after 24 hrs in absence of S9 fraction by MTT assay relative to control; assay type: toxicity, cell-based, Cricetulus griseus; conditions: chinese hamster, read-out: Activity
[29] = Cytotoxicity against CHL cells assessed as growth rate at 13.5 ug/ml preincubated for 6 hrs followed by 18 hrs incubation in fresh medium in absence of S9 fraction by MTT assay relative to control; assay type: toxicity, cell-based, Cricetulus griseus; conditions: chinese hamster, read-out: Activity
[30] = test system: Salmonella typhimurium; experiment: Genotoxicity in Salmonella typhimurium TA1537 assessed as number of revertant colonies per plate at 556 ug/plate after 20 mins in absence of S9 fraction by Ames test (reference value: 9); assay type: toxicity, organism-based; conditions: salmonella enterica subsp. enterica serovar typhimurium
[31] = test system: Salmonella typhimurium; experiment: Genotoxicity in Salmonella typhimurium TA100 assessed as number of revertant colonies per plate at 20.6 ug/plate after 20 mins in absence of S9 fraction by Ames test (reference value: 123); assay type: toxicity, organism-based; conditions: salmonella enterica subsp. enterica serovar typhimurium
[32] = test system: Escherichia coli; experiment: Genotoxicity in Escherichia coli WP2uvrA assessed as number of revertant colonies per plate at 185 ug/plate after 20 mins in absence of S9 fraction by Ames test (reference value: 24); assay type: toxicity; conditions: s9, 20 min
[33] = test system: Salmonella typhimurium; experiment: Genotoxicity in Salmonella typhimurium TA98 assessed as number of revertant colonies per plate at 61.7 ug/plate after 20 mins in absence of S9 fraction by Ames test (reference value: 21); assay type: toxicity, organism-based; conditions: salmonella enterica subsp. enterica serovar typhimurium

COP(=O)(CCC(N)C(=O)O)Oc1cccc(CC(=O)O)c1 (stereo not drawn)
Activity [1]: 0% | Activity [2]: 0% | Stability [3]: Unstable | viability at 24 h, 33.8 ug/ml [4]: 105% | viability at 18 h, 211 ug/ml [5]: 101% | Activity [6]: 1% | Activity [7]: 12 | Activity [8]: Non-Toxic | K [9]: 150 M⁻¹ s⁻¹ | Activity [10]: 34 | Activity [11]: 26 | Activity [12]: 1% | Activity [13]: 18 | viability at 18 h, 5.41 ug/ml [14]: 103% | viability at 24 h, 5.41 ug/ml [15]: 105% | Activity [16]: 0% | viability at 24 h, 2.16 ug/ml [17]: 98% | Activity [18]: 29 | Activity [19]: 1% | Activity [20]: 0% | viability at 18 h, 1320 ug/ml [21]: 95.7% | Activity [22]: 0% | Activity [23]: 13 | Activity [24]: 0% | Activity [25]: 11 | Activity [26]: 10 | Activity [27]: 17 | viability at 24 h, 211 ug/ml [28]: 98.2% | viability at 18 h, 13.5 ug/ml [29]: 100% | Activity [30]: 11 | Activity [31]: 120 | Activity [32]: 23 | Activity [33]: 23
